Results reported in ChEMBL document CHEMBL1139940, “2-Aryl-2-hydroxyethylamine substituted 4-oxo-4,7-dihydrothieno[2,3-b]pyridines as broad-spectrum inhibitors of human herpesvirus polymerases” (Bioorg Med Chem Lett, 2007).
≈ marks a conversion by molar mass, not a printed value.

How the values were obtained:
[1] = target: T1, DNA polymerase catalytic subunit (Human cytomegalovirus (strain AD169) (HHV-5) (Human herpesvirus 5), UniProt P08546); experiment: Inhibition of HCMV DNA polymerase by scintillation proximity assay; parameters: species or system Human betaherpesvirus 5
T1 sequence (P08546 whole entry): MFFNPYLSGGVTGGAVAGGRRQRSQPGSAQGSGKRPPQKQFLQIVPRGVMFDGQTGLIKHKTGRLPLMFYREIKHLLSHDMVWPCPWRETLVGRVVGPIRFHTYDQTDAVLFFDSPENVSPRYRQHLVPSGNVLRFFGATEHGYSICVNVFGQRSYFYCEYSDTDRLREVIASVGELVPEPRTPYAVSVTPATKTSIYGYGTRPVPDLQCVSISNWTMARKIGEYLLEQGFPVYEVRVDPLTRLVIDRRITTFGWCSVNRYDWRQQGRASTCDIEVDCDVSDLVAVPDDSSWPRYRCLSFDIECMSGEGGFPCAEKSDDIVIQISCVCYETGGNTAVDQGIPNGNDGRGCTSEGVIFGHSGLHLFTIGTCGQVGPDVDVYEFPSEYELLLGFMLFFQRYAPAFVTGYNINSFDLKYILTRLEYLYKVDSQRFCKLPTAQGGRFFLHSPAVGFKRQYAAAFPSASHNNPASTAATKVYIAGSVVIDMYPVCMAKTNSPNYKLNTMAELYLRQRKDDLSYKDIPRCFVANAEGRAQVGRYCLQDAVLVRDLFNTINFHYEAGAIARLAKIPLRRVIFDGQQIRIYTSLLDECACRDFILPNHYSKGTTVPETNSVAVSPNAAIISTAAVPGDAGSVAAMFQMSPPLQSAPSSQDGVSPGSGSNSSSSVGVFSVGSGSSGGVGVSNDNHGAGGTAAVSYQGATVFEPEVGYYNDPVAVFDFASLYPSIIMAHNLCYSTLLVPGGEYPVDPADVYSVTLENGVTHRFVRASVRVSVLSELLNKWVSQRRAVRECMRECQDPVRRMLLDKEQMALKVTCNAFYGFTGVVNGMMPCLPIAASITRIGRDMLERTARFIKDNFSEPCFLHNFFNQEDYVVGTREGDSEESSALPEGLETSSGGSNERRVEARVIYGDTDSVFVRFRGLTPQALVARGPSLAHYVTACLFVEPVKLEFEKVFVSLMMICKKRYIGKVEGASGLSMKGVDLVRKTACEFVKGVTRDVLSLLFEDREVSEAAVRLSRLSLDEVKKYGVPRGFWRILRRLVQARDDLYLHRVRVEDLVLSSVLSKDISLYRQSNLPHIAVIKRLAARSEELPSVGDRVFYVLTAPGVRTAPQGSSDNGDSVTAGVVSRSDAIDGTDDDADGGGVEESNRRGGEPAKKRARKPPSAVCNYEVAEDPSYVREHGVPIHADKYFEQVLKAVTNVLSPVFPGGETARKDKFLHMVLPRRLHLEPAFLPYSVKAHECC
Outline: (§1)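 Purified viral or human DNA polymerase; incorporation of 3H-labeled nucleotide into template-primer measured by scintillation proximity.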

Human betaherpesvirus 5 = experiment: Antiviral activity against HCMV Davis in HFF cells by plaque reduction assay; assay type: functional, organism-based; conditions: Human betaherpesvirus 5, Davis
Outline: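 Plaque reduction in human foreskin fibroblasts infected with Davis strain; values are means of at least two experiments, SD given.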

[2] = Aqueous solubility of the compound; assay type: physicochemical
[3] = Inhibition of HSV1 DNA polymerase by scintillation proximity assay; parameters: species or system Human alphaherpesvirus 1; outline: as §1
[4] = Inhibition of VZV DNA polymerase by scintillation proximity assay; parameters: species or system Human alphaherpesvirus 3; outline: as §1
[5] = Cytotoxicity against HFF cells after 3 days; assay type: cell-based; conditions: human
Outline: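 Subconfluent replicating HFF monolayers exposed to compound for 3 days; viability scored by microscopic evaluation and quantitative neutral red dye uptake; CC50 from a single determination.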

Human gammaherpesvirus 4 = experiment: Antiviral activity against EBV in GG68 cells after 72 hrs; assay type: functional, organism-based; conditions: human gammaherpesvirus 4, GG68, 72 h
Outline: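 GG68 cells induced into lytic replication with 40 ng/mL TPA plus 4 mM n-butyric acid; compound added at 0.5% final DMSO; 72 h at 37 °C, then cells lysed and DNA harvested.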

Human alphaherpesvirus 1 = experiment: Antiviral activity against HSV1 KOS in Vero cells by plaque reduction assay; assay type: functional, organism-based; conditions: Human alphaherpesvirus 1, KOS
[6] = Oral bioavailability in dog at 15 mg/kg; assay type: ADME, organism-based, Canis lupus familiaris; conditions: in vivo
[7] = Inhibition of human DNA polymerase delta by scintillation proximity assay; outline: as §1
[8] = Inhibition of EBV DNA polymerase by T7 quick-coupled transcription-translation system; parameters: species or system human gammaherpesvirus 4
Outline: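 EBV polymerase plus BMRF-1 in 50 mM Tris pH 8, 70 mM NH4SO4, 10 mM MgCl2, dCTP/dTTP/dGTP, 0.5 µCi 32P-dATP, 100 µg/mL activated calf thymus DNA; compound added before enzyme, 1% final DMSO; 30 min at 37 °C; TCA precipitation onto glass filters, incorporated 32P counted by scintillation.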

[9] = Inhibition of human DNA polymerase gamma by scintillation proximity assay; outline: as §1
Human alphaherpesvirus 3 = experiment: Antiviral activity against VZV Webster in HFF cells by plaque reduction assay; assay type: functional, organism-based; conditions: Human alphaherpesvirus 3, Webster
[10] = Inhibition of human DNA polymerase alpha by scintillation proximity assay; outline: as §1
[11] = Oral bioavailability in rat at 15 mg/kg; assay type: ADME, organism-based; conditions: in vivo

IC50 [1]	IC50 (Human betaherpesvirus 5)	SMILES	other results
87 nM	20 nM	COc1cccc(C(O)CN(C)Cc2cc3c(=O)c(C(=O)NCc4ccc(Cl)cc4)cn(C)c3s2)c1 (centres undefined)	
160 nM	60 nM	CN(Cc1cc2c(=O)c(C(=O)NCc3cccc(Cl)c3)cn(C)c2s1)CC(O)c1cccnc1 (centres undefined)	
235 nM	200 nM	CN(Cc1cc2c(=O)c(C(=O)NCc3ccc(Cl)cc3)cn(C)c2s1)CC(O)c1nccs1 (centres undefined)	
66 nM	100 nM	CN(Cc1cc2c(=O)c(C(=O)NCc3ccc(Cl)cc3)cn(C)c2s1)CC(O)c1cccc(C#N)c1 (centres undefined)	
1580 nM	400 nM	Cn1cc(C(=O)NCc2ccc(Cl)cc2)c(=O)c2cc(CN(CCO)CC(O)c3ccccc3)sc21 (centres undefined)	
250 nM	400 nM	CN(Cc1cc2c(=O)c(C(=O)NCc3ccc(Cl)cc3)cn(C)c2s1)CC(O)c1ccoc1 (centres undefined)	
100 nM	57 nM	CN(Cc1cc2c(=O)c(C(=O)NCc3ccc(Cl)cc3)cn(C)c2s1)CC(O)c1ccc(O)cc1 (centres undefined)	
8400 nM	> 5000 nM	Cn1cc(C(=O)NCc2ccc(Cl)cc2)c(=O)c2cc(CNCC(O)c3ccccc3)sc21 (centres undefined)	
220 nM	200 nM	CN(Cc1cc2c(=O)c(C(=O)NCc3ccc(F)cc3)cn(C)c2s1)CC(O)c1ccc(F)cc1 (centres undefined)	
8900 nM	> 5000 nM	Cn1cc(C(=O)NCc2ccc(Cl)cc2)c(=O)c2cc(CN(CC(O)c3ccccc3)C3CC3)sc21 (centres undefined)	
3530 nM	1500 nM	CC(O)CN(C)Cc1cc2c(=O)c(C(=O)NCc3ccc(Cl)cc3)cn(C)c2s1 (centres undefined)	

The remaining lines, values behind:

SMILES	IC50 [1]	IC50 (Human betaherpesvirus 5)	other results
CN(Cc1cc2c(=O)c(C(=O)NCc3ccc(Cl)cc3)cn(C)c2s1)CC(O)c1cc2ccccc2o1 (centres undefined)	12 nM	150 nM	
CN(Cc1cc2c(=O)c(C(=O)NCc3ccc(Cl)cc3)cn(C)c2s1)CC(O)c1ccccc1 (centres undefined)	100 nM	180 nM	
CN(Cc1cc2c(=O)c(C(=O)NCc3ccc(Cl)cc3)cn(C)c2s1)CC(O)c1ccco1 (centres undefined)	77 nM	30 nM	solubility [2]: 0.4 µM (≈ 0.194 µg/mL)
C[C@H](O)CN(C)Cc1cc2c(=O)c(C(=O)NCc3ccc(Cl)cc3)cn(C)c2s1	35 nM		
CN(Cc1cc2c(=O)c(C(=O)NCc3ccc(Cl)cc3)cn(C)c2s1)C[C@@H](O)c1ccccc1			IC50 [3]: 400 nM; IC50 [4]: 200 nM
Nc1nc2c(ncn2COCCO)c(=O)[nH]1 [ACYCLOVIR]			CC50 at 72 h [5]: > 100000 nM; IC50 (Human gammaherpesvirus 4): 6900 nM
Nc1nc(O)c2ncn(COC(CO)CO)c2n1 [GANCICLOVIR]			CC50 at 72 h [5]: > 100000 nM
CC(C)N(Cc1cc2c(=O)c(C(=O)NCc3ccc(Cl)cc3)cn(C)c2s1)CC(O)c1ccccc1 (centres undefined)	2040 nM	1600 nM	
CN(Cc1cc2c(=O)c(C(=O)NCc3ccc(Cl)cc3)cn(C)c2s1)CC(O)c1cnccn1 (centres undefined)	85 nM	65 nM	solubility [2]: 72 µM (≈ 35.9 µg/mL)
CN(Cc1cc2c(=O)c(C(=O)NCc3cccc(Cl)c3)cn(C)c2s1)C[C@@H](O)c1ccccn1	61 nM	100 nM	IC50 (Human alphaherpesvirus 1): 3000 nM; bioavailability [6]: 76%; IC50 [7]: > 40000 nM; IC50 [8]: 70 nM; IC50 [9]: > 40000 nM; IC50 [3]: 76 nM; IC50 [4]: 21 nM; CC50 at 72 h [5]: > 100000 nM; IC50 (Human alphaherpesvirus 3): 2 nM; IC50 [10]: > 40000 nM; IC50 (Human gammaherpesvirus 4): 200 nM; bioavailability [11]: 45%
O=C(O)P(=O)(O)O [FOSCARNET]			IC50 [9]: < 280 nM
CN(Cc1cc2c(=O)c(C(=O)NCc3ccc(Cl)cc3)cn(C)c2s1)C[C@@H](O)c1cnccn1	37 nM	15 nM	IC50 (Human alphaherpesvirus 1): 1600 nM; bioavailability [6]: 66%; IC50 [7]: > 40000 nM; IC50 [9]: > 40000 nM; IC50 [3]: 76 nM; IC50 [4]: 19 nM; CC50 at 72 h [5]: > 100000 nM; IC50 (Human alphaherpesvirus 3): 7 nM; IC50 [10]: > 40000 nM; bioavailability [11]: 21%
CN(Cc1cc2c(=O)c(C(=O)NCc3ccc(Cl)cc3)cn(C)c2s1)C[C@H](O)c1ccccc1	2550 nM		IC50 [3]: 10500 nM; IC50 [4]: 5000 nM
CN(Cc1cc2c(=O)c(C(=O)NCc3ccc(Cl)cc3)cn(C)c2s1)CC(O)c1ccc2ccccc2n1 (centres undefined)	65 nM	40 nM	
CN(Cc1cc2c(=O)c(C(=O)NCc3ccc(Cl)cc3)cn(C)c2s1)CC(O)c1ncccn1 (centres undefined)	100 nM	100 nM	
CN(Cc1cc2c(=O)c(C(=O)NCc3ccc(Cl)cc3)cn(C)c2s1)CC(O)c1ccncc1 (centres undefined)	200 nM	85 nM	
CCN(Cc1cc2c(=O)c(C(=O)NCc3ccc(Cl)cc3)cn(C)c2s1)CC(O)c1ccccc1 (centres undefined)	240 nM	450 nM	
CN(Cc1cc2c(=O)c(C(=O)NCc3cccc(Cl)c3)cn(C)c2s1)CC(O)c1ccc(F)cc1 (centres undefined)	203 nM	250 nM	
CN(Cc1cc2c(=O)c(C(=O)NCc3ccc(Cl)cc3)cn(C)c2s1)CC(O)c1ccc(C#N)cc1 (centres undefined)	315 nM	300 nM	
CC(C)C(O)CN(C)Cc1cc2c(=O)c(C(=O)NCc3ccc(Cl)cc3)cn(C)c2s1 (centres undefined)	17500 nM	> 5000 nM	
CN(Cc1cc2c(=O)c(C(=O)NCc3ccc(Cl)cc3)cn(C)c2s1)CC(O)c1cccs1 (centres undefined)	175 nM	250 nM	
CN(Cc1cc2c(=O)c(C(=O)NCc3cccc(Cl)c3)cn(C)c2s1)CC(O)c1ccccn1 (centres undefined)	86 nM	90 nM	solubility [2]: 9 µM (≈ 4.47 µg/mL)
